{"data": "Experimental data gathered from unrelated publications", "cell line": "HepG2", "observed": "cell growth or viability", "note": "Protocols differ between the studies behind these lines."}
{"Structure (SMILES)": "COc1cc(C2Oc3cc([C@H]4Oc5cc(O)cc(O)c5C(=O)[C@@H]4O)ccc3OC2CO)ccc1O (some centres unmarked)", "method": "CCK-8", "time": "72 h", "IC50": "24.3 µM"}
{"Structure (SMILES)": "C[C@H]1O[C@@H](n2cc(F)c(=O)[nH]c2=O)[C@H](O)[C@@H]1O", "method": "CCK-8", "time": "48 h", "IC50": "> 50 µM"}
{"Structure (SMILES)": "COc1cc(-c2nc(OCc3cn(CC(=O)Nc4ccc(C)cc4)nn3)c3ccccc3n2)cc(OC)c1OC", "method": "MTT", "time": "72 h", "IC50": "13.6 µM"}
{"Structure (SMILES)": "CC(=O)OCCOC(=O)[C@]1(C)CC[C@]2(C)CC[C@]3(C)C4=CC=C5C(=CC(=O)C(O)=C5C)[C@]4(C)CC[C@@]3(C)[C@@H]2C1", "method": "MTT", "time": "48 h", "IC50": "2.55 µM"}
{"Structure (SMILES)": "CN(C)c1ccc(-c2nc3ccccc3[nH]2)cc1", "method": "MTT", "time": "48 h", "IC50": "37.5 µM"}
{"Structure (SMILES)": "COC(=O)CN=c1scc(-c2ccccc2)n1-c1ccccc1C", "method": "MTT", "time": "72 h", "IC50": "79.2 µM"}
{"Structure (SMILES)": "Oc1ccc(Br)cc1-c1nc2ccccc2[nH]1", "method": "MTT", "time": "48 h", "IC50": "8.94 µM"}
{"Structure (SMILES)": "c1ccc(-c2ccccn2)nc1", "method": "MTT", "time": "48 h", "IC50": "> 50 µM"}
{"Structure (SMILES)": "COC(=O)CN=c1scc(-c2ccccc2)n1-c1ccccc1", "method": "MTT", "time": "72 h", "IC50": "75.5 µM"}
{"Structure (SMILES)": "Clc1ccc(Cn2c(-c3ccc(Cl)cc3)nc3ccccc32)cc1", "method": "MTT", "IC50": "10.1 µM"}
{"Structure (SMILES)": "COc1ccc(-c2cc(-c3ccc4oc(=O)cc(C)c4c3O)nc(N)n2)cc1", "method": "MTT", "time": "72 h", "IC50": "> 128 µg/mL"}
{"Structure (SMILES)": "COc1cc2ncnc(Nc3ccc(F)c(Cl)c3)c2cc1NC(=O)N/N=C/c1cccn1CCN1CCCCC1", "method": "MTT", "time": "72 h", "IC50": "0.05 µM"}
{"Structure (SMILES)": "CC(=O)O[C@H]1C(=O)[C@@]2(C)[C@H]([C@H](OC(=O)c3ccccc3)[C@]3(O)C[C@H](OC(=O)[C@H](O)[C@@H](NC(=O)c4ccccc4)c4ccccc4)C(C)=C1C3(C)C)[C@]1(OC(C)=O)CO[C@@H]1C[C@@H]2O", "method": "MTT", "time": "48 h", "IC50": "4.75 µM"}
{"Structure (SMILES)": "Cc1cc(C)cc(NC(=O)NNC(=O)c2ccc(Nc3nccc(-c4ccccn4)n3)cc2)c1", "method": "MTT", "time": "24 h", "IC50": "20.3 µM"}
{"Structure (SMILES)": "COc1cccc2c1C(=O)c1c(O)c3c(c(O)c1C2=O)C[C@@](O)(C(=O)CO)C[C@@H]3O[C@H]1C[C@H](N)[C@H](O)[C@H](C)O1", "method": "MTT", "time": "24 h", "IC50": "3.6 µM"}
{"Structure (SMILES)": "Cc1cc(C)n(-c2nc(Nc3ccc(Cl)cc3)nc(-n3nc(C)cc3C)n2)n1", "method": "MTT", "time": "72 h", "IC50": "19.5 µM"}
{"Structure (SMILES)": "COc1ccc(NC(=O)NNC(=O)c2cccc(Nc3nccc(-c4cccnc4)n3)c2)c(OC)c1", "method": "MTT", "time": "24 h", "IC50": "> 40 µM"}
{"Structure (SMILES)": "Cc1ccc2nc(-c3ccncc3)[nH]c2c1", "method": "MTT", "time": "48 h", "IC50": "52.6 µM"}
{"Structure (SMILES)": "CC1=C(O)C(=O)C=C2C1=CC=C1[C@@]2(C)CC[C@@]2(C)[C@@H]3C[C@](C)(C(=O)OCCCCCO)CC[C@]3(C)CC[C@]12C", "method": "MTT", "time": "48 h", "IC50": "10.1 µM"}
{"Structure (SMILES)": "Cc1cccc(NC(=O)NNC(=O)c2ccc(Nc3nccc(-c4ccccn4)n3)cc2)c1", "method": "MTT", "IC50": "23.3 µM"}
{"Structure (SMILES)": "Cc1cc(=O)oc2ccc(-c3cc(-c4ccc(Br)cc4)nc(N)n3)c(O)c12", "method": "MTT", "time": "72 h", "IC50": "> 128 µg/mL"}
{"Structure (SMILES)": "Cc1ccc(-c2csc(Nc3ccc4c(O)ncnc4c3)n2)cc1", "method": "MTT", "IC50": "12.6 µM"}
{"Structure (SMILES)": "Cc1ccc(-c2cc(-c3ccc4oc(=O)cc(C)c4c3O)nc(N)n2)cc1", "method": "MTT", "time": "72 h", "IC50": "> 128 µg/mL"}
{"Structure (SMILES)": "C=CCn1c(-c2ccc(Cl)c(Cl)c2)nc2ccccc21", "method": "MTT", "IC50": "66.1 µM"}
{"Structure (SMILES)": "CC1=C(O)C(=O)C=C2C1=CC=C1[C@@]2(C)CC[C@@]2(C)[C@@H]3C[C@](C)(C(=O)OCCCn4ccc5ccccc54)CC[C@]3(C)CC[C@]12C", "method": "MTT", "time": "48 h", "IC50": "> 100 µM"}
{"Structure (SMILES)": "Oc1ncnc2cc(Nc3nc(-c4ccc(Cl)cc4)cs3)ccc12", "method": "MTT", "IC50": "9.36 µM"}
{"Structure (SMILES)": "O=c1[nH]cc(F)c(=O)[nH]1", "method": "MTT", "time": "48 h", "IC50": "32.8 µM"}
{"Structure (SMILES)": "Oc1ncnc2cc(Nc3nc(-c4ccc(F)cc4)cs3)ccc12", "method": "MTT", "IC50": "7.92 µM"}
{"Structure (SMILES)": "CC(=O)O[C@@]12CO[C@@H]1C[C@H](O)[C@@]1(C)C(=O)[C@H](O)C3=C(C)[C@@H](OC(=O)[C@H](O)[C@@H](NC(=O)OC(C)(C)C)c4ccccc4)C[C@@](O)([C@@H](OC(=O)c4ccccc4)[C@H]21)C3(C)C", "method": "CCK-8", "time": "72 h", "IC50": "0.11 µM"}
{"Structure (SMILES)": "CN(C)CCn1cccc1/C=N/NC(=O)Nc1cc2c(Nc3ccc(F)c(Cl)c3)ncnc2cc1O[C@H]1CCOC1", "method": "MTT", "time": "72 h", "IC50": "0.04 µM"}
{"Structure (SMILES)": "Oc1ccc(-c2csc(Nc3ccc4c(O)ncnc4c3)n2)cc1", "method": "MTT", "IC50": "14.2 µM"}
{"Structure (SMILES)": "CN1CCN(CCCn2cccc2/C=N/NC(=O)Nc2cc3c(Nc4ccc(F)c(Cl)c4)ncnc3cc2O[C@H]2CCOC2)CC1", "method": "MTT", "time": "72 h", "IC50": "0.68 µM"}
{"Structure (SMILES)": "CCNC(=O)NNC(=O)c1ccc(Nc2nccc(-c3ccc(Cl)cc3)n2)cc1", "method": "MTT", "time": "24 h", "IC50": "20.3 µM"}
{"Structure (SMILES)": "CC1(C)CC[C@]2(C)CC[C@]3(C)C(=CC[C@@H]4[C@@]5(C)CC[C@H](O)C(C)(C)[C@@H]5CC[C@]43C)[C@@H]2C1", "method": "WST-1", "time": "48 h", "IC50": "82.8 µM"}
{"Structure (SMILES)": "COc1cc2ncnc(Nc3ccc(F)c(Cl)c3)c2cc1NC(=O)N/N=C/CN1CCOCC1", "method": "MTT", "time": "72 h", "IC50": "4.42 µM"}
{"Structure (SMILES)": "O=C(/C=C/c1ccc(O)c(O)c1)O[C@@H]1C[C@](O)(C(=O)O)C[C@@H](O)[C@H]1O", "method": "WST-1", "time": "48 h", "IC50": "24.6 µM"}
{"Structure (SMILES)": "COc1cc2ncnc(Nc3ccc(F)c(Cl)c3)c2cc1NC(=O)N/N=C/c1cccn1CCCN(C)C", "method": "MTT", "time": "72 h", "IC50": "0.05 µM"}
{"Structure (SMILES)": "Cc1ccc2nc(-c3cc(Br)ccc3O)[nH]c2c1", "method": "MTT", "time": "48 h", "IC50": "8.93 µM"}
{"Structure (SMILES)": "CCN(CC)C/C=N/NC(=O)Nc1cc2c(Nc3ccc(F)c(Cl)c3)ncnc2cc1O[C@H]1CCOC1", "method": "MTT", "time": "72 h", "IC50": "2.38 µM"}
{"Structure (SMILES)": "Clc1ccnc2c1ccc1c(Cl)ccnc12", "method": "MTT", "time": "48 h", "IC50": "> 50 µM"}
{"Structure (SMILES)": "COc1c(-c2coc3cc4c(cc3c2=O)CC(OC(C)=O)C(C)(C)O4)ccc2c1C=CC(C)(C)O2 (centres unmarked)", "method": "WST-1", "time": "72 h", "IC50": "124 µM"}
{"Structure (SMILES)": "COc1cc2ncnc(Nc3ccc(F)c(Cl)c3)c2cc1NC(=O)N/N=C/c1cccn1CCCN1CCOCC1", "method": "MTT", "time": "72 h", "IC50": "0.12 µM"}
{"Structure (SMILES)": "COc1cccc2c1C(=O)c1c(O)c3c(c(O)c1C2=O)C[C@@](O)(C(=O)CO)C[C@@H]3O[C@H]1C[C@H](N)[C@H](O)[C@H](C)O1", "method": "MTT", "time": "48 h", "IC50": "0.1 µM"}
{"Structure (SMILES)": "O=C(N/N=C/c1cccn1CCN1CCCC1)Nc1cc2c(Nc3ccc(F)c(Cl)c3)ncnc2cc1O[C@H]1CCOC1", "method": "MTT", "time": "72 h", "IC50": "0.64 µM"}
{"Structure (SMILES)": "Cc1ccc2c(Cl)cc(Cl)c(O)c2n1", "method": "MTT", "time": "48 h", "IC50": "> 100 µM"}
{"Structure (SMILES)": "Cc1ccc2nc(-c3ccc(F)cc3)n(Cc3ccccc3)c2c1", "method": "MTT", "IC50": "27.2 µM"}
{"Structure (SMILES)": "CC1=C(O)C(=O)C=C2C1=CC=C1[C@@]2(C)CC[C@@]2(C)[C@@H]3C[C@](C)(C(=O)OCCO)CC[C@]3(C)CC[C@]12C", "method": "MTT", "time": "48 h", "IC50": "0.62 µM"}
